Test results taken from ChEMBL document CHEMBL1800022, “Structure-activity relationships of a series of analogues of the RFamide-related peptide 26RFa” (J Med Chem, 2011).
Residues, ends and D or L forms follow the SMILES beside them. *: point of attachment. Adamantane1carbonyl = O=C(C12CC3CC(CC(C3)C1)C2)*; 2Furoyl = O=C(c1ccco1)*; Cbz = O=C(OCc1ccccc1)*; Bz = O=C(c1ccccc1)*

What follows are compounds tested against T1, Pyroglutamylated RF-amide peptide receptor (Homo sapiens, UniProt Q96P65) (assay: Agonist activity at DYKDDDDK-flagged human GPR103 receptor expressed in CHO-K1 cells co-expressing G-protein alpha16 assessed as stimulation of calcium mobilization after 2 mins by fluorometric analysis).
T1 sequence (Q96P65 whole entry): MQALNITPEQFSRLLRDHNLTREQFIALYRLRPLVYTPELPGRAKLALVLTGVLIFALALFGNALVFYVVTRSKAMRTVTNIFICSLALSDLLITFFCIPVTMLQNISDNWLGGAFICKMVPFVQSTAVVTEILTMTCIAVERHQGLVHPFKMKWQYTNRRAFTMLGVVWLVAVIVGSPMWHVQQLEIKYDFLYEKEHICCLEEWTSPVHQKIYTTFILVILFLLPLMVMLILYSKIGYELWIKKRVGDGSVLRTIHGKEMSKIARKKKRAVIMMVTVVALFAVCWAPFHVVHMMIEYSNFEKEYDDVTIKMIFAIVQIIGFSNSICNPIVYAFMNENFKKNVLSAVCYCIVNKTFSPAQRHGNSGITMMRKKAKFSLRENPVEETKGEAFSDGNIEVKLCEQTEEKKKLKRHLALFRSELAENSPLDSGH
Assay type: functional, cell-based
In short: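 CHO-K1 cells stably expressing Gα16 and C-terminally flag-tagged human GPR103 (Geneticin-selected), plated at 40 000 cells/well 24 h before assay. Loaded with 2 μM Fluo-4AM for 1 h, washed, then 30 min in HBSS with 2.5 mM probenecid and 5 mM HEPES. Peptides added at 10^-12 to 10^-5 M final and fluorescence read for 2 min. Triplicates; EC50 from sigmoidal variable-slope fit, at least three experiments.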

EC50 [nM] | Structure (SMILES)
817 | CC[C@@H](C)[C@H](NC(=O)[C@H](Cc1ccccc1)NC(=O)CNC(=O)CN)C(=O)N[C@@H](Cc1ccccc1)C(=O)N[C@@H](CCCN=C(N)N)C(=O)N[C@@H](Cc1ccccc1)C(N)=O
739 | N=C(N)NCCC[C@H](NC(=O)[C@H](Cc1ccccc1)NC(=O)[C@H](CO)NC(=O)[C@H](Cc1ccccc1)NC(=O)CNC(=O)CN)C(=O)N[C@@H](Cc1ccccc1)C(N)=O
4980 | NCC(=O)NCC(=O)N[C@@H](Cc1ccccc1)C(=O)N[C@H](CO)C(=O)N[C@@H](Cc1ccccc1)C(=O)N[C@@H](CCCN=C(N)N)C(=O)N[C@@H](Cc1ccccc1)C(N)=O
695 | NC(=O)[C@H](Cc1ccccc1)NC(=O)[C@H](CCCN=C(N)N)NC(=O)[C@H](Cc1ccccc1)NC(=O)[C@H](CO)NC(=O)[C@H](Cc1ccccc1)NC(=O)CNC(=O)CNC(=O)c1ccco1 (2Furoyl-GGFSFRF-NH2)
1440 | CC(=O)NCC(=O)NCC(=O)N[C@@H](Cc1ccccc1)C(=O)N[C@@H](CO)C(=O)N[C@@H](Cc1ccccc1)C(=O)N[C@@H](CCCNC(=N)N)C(=O)N[C@@H](Cc1ccccc1)C(N)=O (Ac-GGFSFRF-NH2)
588 | N=C(N)NCCC[C@H](NC(=O)[C@H](Cc1ccccc1)NC(=O)[C@H](CO)NC(=O)[C@H](Cc1ccccc1)NC(=O)CNC(=O)CNC(=O)C12CC3CC(CC(C3)C1)C2)C(=O)N[C@@H](Cc1ccccc1)C(N)=O (Adamantane1carbonyl-GGFSFRF-NH2)
722 | N=C(N)NCCC[C@H](NC(=O)[C@H](Cc1ccccc1)NC(=O)[C@H](CO)NC(=O)[C@H](Cc1ccccc1)NC(=O)CNC(=O)CNC(=O)c1ccccc1)C(=O)N[C@@H](Cc1ccccc1)C(N)=O (Bz-GGFSFRF-NH2)
826 | NC(=O)[C@H](Cc1ccccc1)NC(=O)[C@H](CCCN=C(N)N)NC(=O)[C@H](Cc1ccccc1)NC(=O)[C@H](CO)NC(=O)[C@H](Cc1ccccc1)NC(=O)CNC(=O)CNC(=O)OCc1ccccc1 (Cbz-GGFSFRF-NH2)
3350 | C[C@H](N)C(=O)NCC(=O)N[C@@H](Cc1ccccc1)C(=O)N[C@@H](CO)C(=O)N[C@@H](Cc1ccccc1)C(=O)N[C@@H](CCCNC(=N)N)C(=O)N[C@@H](Cc1ccccc1)C(N)=O (H-AGFSFRF-NH2)
4.9 | CC(C)C[C@H](NC(=O)[C@H](CCC(=O)O)NC(=O)[C@H](CCC(=O)O)NC(=O)[C@H](C)NC(=O)[C@H](CC(C)C)NC(=O)[C@@H](NC(=O)CNC(=O)[C@H](CC(C)C)NC(=O)[C@@H]1CCCN1C(=O)CNC(=O)[C@H](CO)NC(=O)[C@H](C)N)[C@@H](C)O)C(=O)N[C@@H](CO)C(=O)N[C@@H](CO)C(=O)N[C@@H](Cc1ccc(O)cc1)C(=O)N[C@@H](CO)C(=O)N[C@@H](CCCNC(=N)N)C(=O)N[C@@H](CCCNC(=N)N)C(=O)N[C@@H](CCCCN)C(=O)NCC(=O)NCC(=O)N[C@@H](Cc1ccccc1)C(=O)N[C@@H](CO)C(=O)N[C@@H](Cc1ccccc1)C(=O)N[C@@H](CCCNC(=N)N)C(=O)N[C@@H](Cc1ccccc1)C(N)=O (H-ASGPLGTLAEELSSYSRRKGGFSFRF-NH2)
37.5 | CC(C)C[C@H](NC(=O)[C@H](CCC(=O)O)NC(=O)[C@@H](N)CCC(=O)O)C(=O)N[C@@H](CC(N)=O)C(=O)NCC(=O)N[C@@H](Cc1ccc(O)cc1)C(=O)N[C@@H](CO)C(=O)N[C@@H](CCCNC(=N)N)C(=O)N[C@@H](CCCCN)C(=O)N[C@@H](CCCCN)C(=O)NCC(=O)NCC(=O)N[C@@H](Cc1ccccc1)C(=O)N[C@@H](CO)C(=O)N[C@@H](Cc1ccccc1)C(=O)N[C@@H](CCCNC(=N)N)C(=O)N[C@@H](Cc1ccccc1)C(N)=O (H-EELNGYSRKKGGFSFRF-NH2)
2910 | C[C@H](NC(=O)[C@H](Cc1cnc[nH]1)NC(=O)[C@@H](N)CCC(=O)O)C(=O)NCC(=O)N[C@@H](CS)C(=O)N[C@@H](CCCN=C(N)N)C(=O)N[C@@H](Cc1ccccc1)C(=O)N[C@@H](CCCN=C(N)N)C(=O)N[C@@H](Cc1ccccc1)C(N)=O (H-EHAGCRFRF-NH2)
2980 | C[C@H](NC(=O)CN)C(=O)N[C@@H](Cc1ccccc1)C(=O)N[C@@H](CO)C(=O)N[C@@H](Cc1ccccc1)C(=O)N[C@@H](CCCN=C(N)N)C(=O)N[C@@H](Cc1ccccc1)C(N)=O (H-GAFSFRF-NH2)
